The results in this text go back to ChEMBL document CHEMBL1208776, “Design, synthesis and evaluation of a novel double pro-drug: INX-08189. A new clinical candidate for hepatitis C virus” (Bioorg Med Chem Lett, 2010).

The structures appear in SMILES notation. Some results are limits rather than exact numbers.

The nature of series [1]: Cytotoxicity against human HuH7 cells. It counts as cell-based, Huh-7.
The test system of the next series is Caco-2. The series can be described thus: (§1) Permeability across human Caco-2 cells from apical to basolateral side in human Caco2 cell membrane. The class given is ADME, cell-based. In outline:
(§2)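 Caco-2 monolayers were grown for 27 days (resistance 600 ohms/cm²). Apical-to-basal transport was measured as % transported in 80 min, with permeability expressed in cm/s.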

The next series has as its system Hepatitis C virus. As to the kind of experiment: Antiviral activity against HCV genotype 1b in Huh7 cells assessed as inhibition of viral replication by cell-based replicon assay. The class given is functional, organism-based, Hepacivirus hominis. Particulars: Huh-7. (In general: A replicon is a self-replicating genome or part of one, used to study replication in cells.)

Series [2] in a line: as §1. The conditions noted are these: read-out: permeability. It counts as ADME, cell-based. A digest of the protocol:
as §2

The next series relates to Carboxypeptidase A. The series can be described thus: Half life in carboxypeptidase A assay.
For a further series, the system named is Hepatocyte. The series can be described thus: Cmax in primary human hepatocytes after 2uM treatment. It counts as ADME, cell-based. A digest of the protocol:
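Primary human hepatocytes were incubated with 2 µM compound. Intracellular 2′-C-methyl guanosine triphosphate was measured over 48 h and expressed as pmol/10⁶ cells. Cmax and decay half-life were estimated from the time course.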

[3] abbreviates: human, HuH7 cells, read-out: CC50.

Broadly, the CC50 is the concentration at which the toxic effect on the cells reaches its halfway point. One may read the EC50 as the concentration at which the effect is half-maximal. A word on the EC90: it is the concentration needed for an effect of 90%. Take `C[C@H](NP(=O)(OC[C@H]1O[C@@H](n2cnc3c(=O)[nH]c(N)nc32)[C@](C)(O)[C@@H]1O)Oc1cccc2ccccc12)C(=O)OCC(C)(C)C` (stereo partly drawn): in series [1] (setting [3]), the 50% cytotoxic concentration (CC50) was over 100000 nM. Besides, the permeability in the series with Caco-2 is listed as under 0.5%. In addition, in the series on Hepatitis C virus, the concentration for a half-maximal effect (EC50) amounted to 72 nM and the EC90 came out at 270 nM.

Regarding `COc1nc(N)nc2c1ncn2[C@@H]1O[C@H](COP(=O)(N[C@@H](C)C(=O)OCc2ccccc2)Oc2cccc3ccccc23)[C@@H](O)[C@@]1(C)O` (stereo partly drawn), the CC50 in series [1] (Homo sapiens, Huh-7) was determined as 12000 nM. The Papp A→B in series [2] came out at 4.02 ×10⁻⁶ cm/s. In addition, in the series on Hepatitis C virus, the EC50 was 30 nM and the EC90 was found to be 100 nM.

On to `CCCOC(=O)[C@H](C)NP(=O)(OC[C@H]1O[C@@H](n2cnc3c(OC)nc(N)nc32)[C@](C)(O)[C@@H]1O)Oc1cccc2ccccc12` (stereo partly drawn), for which the CC50 in series [1] (Homo sapiens, Huh-7) came out at 13000 nM. In the series on Hepatitis C virus, the EC50 is 30 nM and the EC90 was 100 nM.

In turn, `COc1nc(N)nc2c1ncn2[C@@H]1O[C@H](COP(=O)(N[C@@H](C)C(=O)OC(C)C)Oc2cccc3ccccc23)[C@@H](O)[C@@]1(C)O` (stereo partly drawn) registered a CC50 in series [1] (Homo sapiens, Huh-7) of over 100000 nM. Also, in the series with Hepatitis C virus, the EC50 came to 540 nM and the EC90 worked out at 1700 nM.

As for `COc1nc(N)nc2c1ncn2[C@@H]1O[C@H](COP(=O)(N[C@@H](C)C(=O)OC2CCCCC2)Oc2cccc3ccccc23)[C@@H](O)[C@@]1(C)O` (stereo partly drawn), the CC50 in series [1] (Homo sapiens, Huh-7) came out at 6000 nM. In the series on Hepatitis C virus, the EC50 came to 30 nM and the EC90 was determined as 90 nM.

In series [1] (Homo sapiens, Huh-7), `COc1nc(N)nc2c1ncn2[C@@H]1O[C@H](COP(=O)(N[C@@H](C)C(=O)OC2CCCC2)Oc2cccc3ccccc23)[C@@H](O)[C@@]1(C)O` (stereo partly drawn) displayed a CC50 of 9000 nM. Also, in the series with Hepatitis C virus, the EC50 is 30 nM and the EC90 was found to be 80 nM.

Compound `COc1nc(N)nc2c1ncn2[C@@H]1O[C@H](COP(=O)(N[C@@H](C)C(=O)OCCC(C)(C)C)Oc2cccc3ccccc23)[C@@H](O)[C@@]1(C)O` (stereo partly drawn) had a CC50 in series [1] (Homo sapiens, Huh-7) of 14000 nM. Also, in the series with Hepatitis C virus, the EC50 was 20 nM and the EC90 came to 80 nM.

Turning to `COc1nc(N)nc2c1ncn2[C@@H]1O[C@H](COP(=O)(N[C@H](C)C(=O)OCC(C)(C)C)Oc2cccc3ccccc23)[C@@H](O)[C@@]1(C)O` (stereo partly drawn), the CC50 in series [1] (Homo sapiens, Huh-7) is 51000 nM. In the series on Hepatitis C virus, the EC50 is 240 nM and the EC90 came to 580 nM.

The compound `COc1nc(N)nc2c1ncn2[C@@H]1O[C@H](COP(=O)(N[C@@H](CCSC)C(=O)OCC(C)(C)C)Oc2cccc3ccccc23)[C@@H](O)[C@@]1(C)O` (stereo partly drawn) yielded a CC50 in series [1] (Homo sapiens, Huh-7) of 28000 nM. Moreover, in the series with Hepatitis C virus, the EC50 was 60 nM and the EC90 was 190 nM.

As for `COc1nc(N)nc2c1ncn2[C@@H]1O[C@H](COP(=O)(N[C@@H](CC(C)C)C(=O)OCC(C)(C)C)Oc2cccc3ccccc23)[C@@H](O)[C@@]1(C)O` (stereo partly drawn), the CC50 in series [1] (Homo sapiens, Huh-7) is 14000 nM. Moreover, in the series with Hepatitis C virus, the EC50 came out at 70 nM and the EC90 worked out at 230 nM.

In series [1] (Homo sapiens, Huh-7), `CC[C@H](C)[C@H](NP(=O)(OC[C@H]1O[C@@H](n2cnc3c(OC)nc(N)nc32)[C@](C)(O)[C@@H]1O)Oc1cccc2ccccc12)C(=O)OCC(C)(C)C` (stereo partly drawn) came in with a CC50 of 18000 nM. In the series on Hepatitis C virus, the EC50 came to 860 nM and the EC90 is 2530 nM.

In the case of `COc1nc(N)nc2c1ncn2[C@@H]1O[C@H](COP(=O)(N[C@H](C(=O)OCC(C)(C)C)C(C)C)Oc2cccc3ccccc23)[C@@H](O)[C@@]1(C)O` (stereo partly drawn), in series [1] (Homo sapiens, Huh-7), the CC50 stood at 33000 nM. Also, in the series on Hepatitis C virus, the EC50 amounted to 190 nM and the EC90 is 640 nM.

By half-life is commonly meant the time needed for the level to fall by half in the phase considered. Turning to `COc1nc(N)nc2c1ncn2[C@@H]1O[C@H](CO[P@@](=O)(N[C@@H](C)C(=O)OCC(C)(C)C)Oc2cccc3ccccc23)[C@@H](O)[C@@]1(C)O`, the half-life in the series with Carboxypeptidase A came to 20 min.

With `COc1nc(N)nc2c1ncn2[C@@H]1O[C@H](CO[P@](=O)(N[C@@H](C)C(=O)OCC(C)(C)C)Oc2cccc3ccccc23)[C@@H](O)[C@@]1(C)O`, the half-life in the series with Carboxypeptidase A turned out to be 17 min.

Turning to `COc1nc(N)nc2c1ncn2[C@@H]1O[C@H](CO)[C@@H](O)[C@@]1(C)O` [BETA-2'-C-METHYL-6-O-METHYL GUANOSINE], in series [1] (Homo sapiens, Huh-7), the CC50 is over 100000 nM. Further, in the series on Hepatitis C virus, the EC50 was found to be 5200 nM and the EC90 came to 21000 nM.

For `COc1nc(N)nc2c1ncn2[C@@H]1O[C@H](COP(=O)(N[C@@H](C)C(=O)OCC(C)(C)C)Oc2cccc3ccccc23)[C@@H](O)[C@@]1(C)O` (stereo partly drawn) [BMS-986094], the CC50 in series [1] (setting [3]) stood at 7000 nM. Also, the Cmax_triphosphate with Hepatocyte came to 80 pmol/10^6cells. Further, the permeability in the series with Caco-2 amounted to 2.7%. Further, in the series on Hepatitis C virus, the EC50 turned out to be 10 nM and the EC90 was determined as 40 nM.
